Data on one molecule can be found in ChEMBL document CHEMBL4270630.

Molecules are shown by their SMILES.

The test system of data set [1] is Influenza A virus. As to the kind of experiment: Antiviral activity against Influenza A virus A/PR/8/34(H1N1) GFP-fused pseudotyped lentiviral particle expressing H1-HA/N1-NA infected in MDCK cells assessed as inhibition of pseudoparticle entry at 10 uM after 3 days by flow cytometry relative to control. The format is functional. Conditions: A/Puerto Rico/8/1934(H1N1), 72 h. In short, it runs like this: (§1)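 MDCK cells were seeded at 7500/well and one day later were exposed to compounds plus GFP lentiviral pseudoparticles bearing A/PR/8/34 H1-HA and N1-NA, with HA0 activated by trypsin. After 3 days the cells were trypsinized, fixed in paraformaldehyde and analysed for GFP by flow cytometry. Entry inhibition was taken as the reduction in GFP signal. Data are the mean ± SEM of four independent experiments.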
On the technique in general: Flow cytometry measures light scatter and fluorescence of single cells or particles in a stream.

Data set [2] relates to Influenza A virus. As to the kind of experiment: Antiviral activity against Influenza A virus A/PR/8/34(H1N1) infected in MDCK cells after 3 days by MTS assay. Format: functional, organism-based, A/Puerto Rico/8/1934(H1N1). To be noted: Influenza A virus, A/Puerto Rico/8/1934(H1N1), MDCK, 72 h. In short, it runs like this:
(§2)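 Semi-confluent MDCK cells were infected at an MOI of 0.0004 PFU/cell in Ultra-MDCK infection medium with 2 μg/mL TPCK-trypsin, together with compounds. After 3 days at 35 °C, CPE was scored by microscopy and confirmed by MTS formazan viability. EC50 is the concentration giving 50% inhibition of virus-induced CPE. Values are means of two to five independent tests.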

Data set [3] has as its system H3N2 subtype. As to the kind of experiment: Antiviral activity against Influenza A virus A/HK/7/87(H3N2) infected in MDCK cells assessed as reduction in virus-induced cytopathic effect after 3 days by microscopic method. Format: functional, organism-based. To be noted: A/Hong Kong/7/1987(H3N2), 72 h. In short, it runs like this: as §2
(Cytopathic effects are the visible damage that an infection or toxin causes in cultured cells.)

Data set [4] has as its system Influenza B virus. As to the kind of experiment: Antiviral activity against Influenza B virus B/Ned/537/05 infected in MDCK cells after 3 days by MTS assay. The format is functional, organism-based. To be noted: B/Ned/537/05, MDCK, 72 h. In short, it runs like this: (§3)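 Semi-confluent MDCK cells were infected at an MOI of 0.0004 PFU/cell in Ultra-MDCK infection medium with 2 μg/mL TPCK-trypsin, together with compounds. After 3 days at 35 °C, CPE was scored by microscopy and confirmed by MTS formazan viability. Values are means of two to five independent tests.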
(In general: Tetrazolium assays rely on reduction of a dye to a coloured formazan, in cell work by metabolically active cells.)

The test system of data set [5] is Influenza A virus. As to the kind of experiment: Antiviral activity against Influenza A virus A/PR/8/34(H1N1) GFP-fused pseudotyped lentiviral particle expressing H1-HA/N1-NA infected in MDCK cells assessed as inhibition of pseudoparticle entry at 2 uM after 3 days by flow cytometry relative to control. The format is functional. Conditions: A/Puerto Rico/8/1934(H1N1), 72 h. In short, it runs like this: as §1

Data set [6] concerns Influenza A virus. As to the kind of experiment: Antiviral activity against Influenza A virus A/Virginia/ATCC3/2009(H1N1pdm) infected in MDCK cells assessed as reduction in virus-induced cytopathic effect after 3 days by microscopic method. The format is functional, organism-based, Influenza A virus (A/Virginia/03/2009(H1N1)). To be noted: 72 h. In short, it runs like this: as §2

The next data set concerns MDCK. As to the kind of experiment: Cytotoxicity against MDCK cells assessed as reduction in cell viability after 3 days by MTS assay. The format is cell-based, Canis lupus familiaris. To be noted: dog, mdck, 72 h.
The test system of data set [7] is Influenza A virus. As to the kind of experiment: Antiviral activity against Influenza A virus A/PR/8/34(H1N1) infected in MDCK cells assessed as reduction in virus-induced cytopathic effect after 3 days by microscopic method. The format is functional, organism-based, A/Puerto Rico/8/1934(H1N1). Conditions: Influenza A virus, A/Puerto Rico/8/1934(H1N1), MDCK, 72 h. In short, it runs like this:
as §2

Data set [8] in a line: Cytotoxicity against MDCK cells assessed as alteration in cell morphology after 3 days by microscopic method. Format: cell-based, Canis lupus familiaris. Conditions: dog. In short, it runs like this: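 Mock-infected MDCK cells were treated with compounds in parallel with the antiviral assay, 3 days at 35 °C. MCC is the concentration causing minimal change in cell morphology by microscopy. CC50 is the 50% cytotoxic concentration by MTS formazan viability assay.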

Data set [9] concerns Influenza B virus. As to the kind of experiment: Antiviral activity against Influenza B virus B/Ned/537/05 infected in MDCK cells assessed as reduction in virus-induced cytopathic effect after 3 days by microscopic method. Format: functional, organism-based. Conditions: B/Ned/537/05, MDCK, 72 h. In short, it runs like this:
as §3

The subject of data set [10] is H3N2 subtype. As to the kind of experiment: Antiviral activity against Influenza A virus A/HK/7/87(H3N2) infected in MDCK cells after 3 days by MTS assay. Conditions: A/Hong Kong/7/1987(H3N2), 72 h. The format is functional, organism-based. In short, it runs like this: as §2
Data set [11] deals with Influenza A virus. As to the kind of experiment: Antiviral activity against Influenza A virus A/Virginia/ATCC3/2009(H1N1pdm) infected in MDCK cells after 3 days by MTS assay. The format is functional, organism-based, Influenza A virus (A/Virginia/03/2009(H1N1)). Conditions: 72 h. In short, it runs like this: as §2

As usually defined, the inhibition is the drop in the measured response relative to a control, in per cent. For orientation: EC50 means the concentration needed to bring the measured effect to its halfway point. As a reminder, the CC50 is the concentration giving 50% cytotoxicity.

With `CCCCCCCCCCOCc1cn(CCOCCOCCOCCOCc2cn([C@H]3C(=O)N[C@@H]4Cc5ccc(c(Cl)c5)Oc5cc6cc(c5O)Oc5ccc(cc5Cl)[C@@H](O[C@@H]5O[C@H](CO)[C@@H](O)[C@H](O)[C@H]5NC(C)=O)[C@H]5NC(=O)[C@H](NC(O)[C@@H]6NC(=O)[C@@H](NC4=O)c4cc(O)cc(c4)Oc4cc3ccc4O)c3ccc(O)c(c3)-c3c(O)cc(O)cc3[C@H](C(=O)O)NC5=O)nn2)nn1` (some centres not stated), the inhibition at 10 µM with Influenza A virus [1] was 92%. In addition, the EC50 with Influenza A virus [2] was 1.5 µM; with H3N2 subtype [3] it was 1.6 µM; with Influenza B virus [4] it was below 0.8 µM; in the data set with Influenza A virus [6] it was 1.8 µM; in the data set with Influenza A virus [7] it was 1.6 µM; in the data set with Influenza B virus [9] it was above 100 µM. Besides, the concentration for a half-maximal effect (EC50) in the data set on H3N2 subtype [10] worked out at 1.3 µM; in the data set on Influenza A virus [11], 1.8 µM. For the same molecule, the inhibition at 2 µM in the data set on Influenza A virus [5] is 56%. Besides, the CC50 in the data set on MDCK is at least 82 µM. Besides, the MCC at 72 h in data set [8] is at least 20 µM.
